A short description of data set [1]: Metabolic stability in rat liver microsomes assessed as compound remaining after 10 mins. Conditions: read-out: Stability. It is filed as ADME. In outline: (§1)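 Compound was incubated with human, mouse or rat liver microsomal preparations. Stability is the percent of compound remaining after 10 min.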
The target in data set [2] is T1, Macrophage colony-stimulating factor 1 receptor (Mus musculus, UniProt P09581).
T1 sequence (P09581 whole entry): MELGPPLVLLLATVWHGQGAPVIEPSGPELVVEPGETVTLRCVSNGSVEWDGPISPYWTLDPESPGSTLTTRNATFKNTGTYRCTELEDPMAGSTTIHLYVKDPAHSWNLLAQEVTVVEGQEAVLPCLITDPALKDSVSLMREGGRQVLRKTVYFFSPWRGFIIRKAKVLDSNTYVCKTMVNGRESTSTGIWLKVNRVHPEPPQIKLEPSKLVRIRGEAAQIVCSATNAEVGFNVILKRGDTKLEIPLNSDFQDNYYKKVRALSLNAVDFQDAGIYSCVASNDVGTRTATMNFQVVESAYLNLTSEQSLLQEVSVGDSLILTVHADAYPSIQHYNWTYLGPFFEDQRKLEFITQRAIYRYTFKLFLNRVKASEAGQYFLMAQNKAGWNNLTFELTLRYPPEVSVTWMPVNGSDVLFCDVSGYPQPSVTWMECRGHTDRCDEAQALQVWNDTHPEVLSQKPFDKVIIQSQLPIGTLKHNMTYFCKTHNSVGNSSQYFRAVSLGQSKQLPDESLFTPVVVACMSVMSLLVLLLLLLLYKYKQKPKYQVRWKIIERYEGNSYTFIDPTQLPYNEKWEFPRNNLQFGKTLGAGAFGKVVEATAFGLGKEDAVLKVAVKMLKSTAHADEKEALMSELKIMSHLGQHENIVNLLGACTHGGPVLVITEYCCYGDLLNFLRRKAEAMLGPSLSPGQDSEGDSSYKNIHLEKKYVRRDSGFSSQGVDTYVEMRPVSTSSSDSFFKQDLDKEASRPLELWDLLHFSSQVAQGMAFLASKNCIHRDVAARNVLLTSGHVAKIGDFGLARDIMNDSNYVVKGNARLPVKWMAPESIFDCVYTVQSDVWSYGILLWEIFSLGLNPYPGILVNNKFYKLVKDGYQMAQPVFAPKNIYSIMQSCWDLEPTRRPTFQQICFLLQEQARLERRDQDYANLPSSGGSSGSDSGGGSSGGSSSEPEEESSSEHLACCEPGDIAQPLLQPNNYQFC
As to the kind of experiment: Inhibition of FMS in mouse BMDM cells. It counts as cell-based.

Data set [3] can be described thus: Metabolic stability in human liver microsomes assessed as compound remaining after 10 mins. Conditions: liver microsomes, read-out: Stability. It counts as ADME. In outline:
as §1
A general note: Liver microsomes are vesicles of endoplasmic reticulum, rich in cytochrome P450 enzymes.

The nature of data set [4]: Metabolic stability in mouse liver microsomes assessed as compound remaining after 10 mins. It counts as ADME, Microsome. The following applies: for remaining at 10 min: liver microsomes, read-out: Stability. In outline:
as §1

Data set [5] has as its system Mo7e. As to the kind of experiment: Selectivity ratio of IC50 for KIT in human Mo7e cells to IC50 for FMS in mouse BMDM cells. It is filed as cell-based. In outline: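 Cellular selectivity was calculated as Mo7e IC50 divided by BMDM IC50. Mo7e IC50 came from SCF-dependent proliferation of Mo7e leukemia cells. BMDM IC50 came from proliferation of murine bone marrow-derived macrophages.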

Data set [6] deals with Mast/stem cell growth factor receptor Kit (Homo sapiens, UniProt P10721). Nature of the data set: Inhibition of KIT (unknown origin).
Chain of Mast/stem cell growth factor receptor Kit (P10721 whole entry): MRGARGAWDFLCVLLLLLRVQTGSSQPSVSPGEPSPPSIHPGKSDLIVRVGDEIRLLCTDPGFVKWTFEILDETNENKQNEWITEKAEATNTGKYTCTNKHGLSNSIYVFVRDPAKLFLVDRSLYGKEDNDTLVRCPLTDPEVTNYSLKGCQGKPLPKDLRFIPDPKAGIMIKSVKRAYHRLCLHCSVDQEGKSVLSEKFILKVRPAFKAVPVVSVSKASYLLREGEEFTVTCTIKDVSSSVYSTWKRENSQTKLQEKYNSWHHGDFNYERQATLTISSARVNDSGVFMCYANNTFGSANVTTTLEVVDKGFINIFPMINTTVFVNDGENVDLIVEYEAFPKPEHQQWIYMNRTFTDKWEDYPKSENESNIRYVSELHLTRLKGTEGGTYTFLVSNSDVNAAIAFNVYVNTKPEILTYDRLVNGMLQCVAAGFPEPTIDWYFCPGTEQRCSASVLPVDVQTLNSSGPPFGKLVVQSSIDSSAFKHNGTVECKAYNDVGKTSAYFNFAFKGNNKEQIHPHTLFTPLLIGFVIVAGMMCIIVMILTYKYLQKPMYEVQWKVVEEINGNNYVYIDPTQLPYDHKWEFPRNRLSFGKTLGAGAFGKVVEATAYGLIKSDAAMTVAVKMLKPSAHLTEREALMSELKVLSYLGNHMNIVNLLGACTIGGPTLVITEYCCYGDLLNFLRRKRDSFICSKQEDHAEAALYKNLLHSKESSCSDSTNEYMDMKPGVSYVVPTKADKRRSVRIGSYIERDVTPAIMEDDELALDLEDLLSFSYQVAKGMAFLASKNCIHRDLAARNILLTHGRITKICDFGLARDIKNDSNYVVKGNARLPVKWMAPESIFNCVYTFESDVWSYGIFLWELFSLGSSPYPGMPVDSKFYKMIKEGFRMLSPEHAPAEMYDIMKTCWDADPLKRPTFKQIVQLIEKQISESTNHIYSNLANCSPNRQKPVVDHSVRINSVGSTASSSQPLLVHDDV
In data set [7] the test system is Mus musculus. Nature of the data set: Inhibition of CSF-1-induced c-fos gene expression in mouse spleen at 30 mg/kg, po after 6 hrs. It is filed as functional. In outline: (§2)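 In the mouse pharmacodynamic model, compound was given orally. Spleen c-fos mRNA induced by an iv injection of CSF-1 was measured 6 or 8 h after dosing.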
Data set [8] concerns Mus musculus. As to the kind of experiment: Inhibition of CSF-1-induced c-fos gene expression in mouse spleen at 40 mg/kg, po after 6 hrs. It is filed as functional. In outline: as §2

pIC50: −log10 of the molar value.

By pIC50 is commonly meant the negative decadic logarithm of the IC50, by convention in mol/L. Turning to `CC1(C)CC=C(c2cc(C(C)(C)O)ccc2NC(=O)c2nc(C#N)c[nH]2)CC1`, the remaining at 10 min in data set [1] came out at 96%; in data set [3] it was 110%. The same compound showed a pIC50 in data set [2] of 7.60. Moreover, in data set [4] (microsomes, 10 min), the Stability is listed as 124%.
`N#Cc1cnc(C(=O)Nc2ccc(CCS(=O)(=O)NN)cc2C2=CCCCC2)[nH]1`: the pIC50 in data set [2] was 7.64.
Regarding `N#Cc1c[nH]c(C(=O)Nc2ccc(S(=O)(=O)N3CCOCC3)cc2C2=CCCCC2)n1`, the pIC50 in data set [2] was 6.68.
In data set [2], `N#Cc1cnc(C(=O)Nc2ccc(CN3CCOCC3)cc2C2=CCCCC2)[nH]1` showed a pIC50 of 7.70. Moreover, the remaining at 10 min in data set [3] came to 71%; in data set [4] it was 5%.
`N#Cc1c[nH]c(C(=O)Nc2ccc(C(N)=O)cc2C2=CCCCC2)n1` had a pIC50 in data set [2] of 7.47.
Turning to `N#Cc1c[nH]c(C(=O)Nc2ccc(CCC(=O)O)cc2C2=CCCCC2)n1`, the remaining at 10 min in data set [1] was found to be 19%; in data set [3], 83%.
On to `N#Cc1c[nH]c(C(=O)Nc2ccc(CCS(=O)(=O)N3CCOCC3)cc2C2=CCCCC2)n1`, for which the remaining at 10 min in data set [1] was found to be 4%; in data set [3], 118%; in data set [4], 93%.
`CC1(C)CC=C(c2cc(-c3nnn[nH]3)ccc2NC(=O)c2ncc(C#N)[nH]2)CC1`: the negative logarithm of the IC50 (pIC50) in data set [2] is under 6.52.
Consider `CC1(C)CC=C(c2cc(C(C)(C)NCCO)ccc2NC(=O)c2nc(C#N)c[nH]2)CC1`, for which the pIC50 in data set [2] is 8.11. The Ratio IC50 in data set [5] worked out at 32.
Consider `COCCN1CCN(C(C)(C)c2ccc(NC(=O)c3nc(C#N)c[nH]3)c(C3=CCC(C)(C)CC3)c2)CC1`, for which the remaining at 10 min came out at 40% in data set [1], 72% in data set [3] and 73% in data set [4]. The compound also had a pIC50 in data set [6] of 6.68.
For `CC1(C)CC=C(c2cc(CCN3CCOCC3)ccc2NC(=O)c2ncc(C#N)[nH]2)CC1`, the values for the remaining at 10 min in data set [3] and in data set [4] were 66% and 49%, respectively.
For the compound `CC1(C)CC=C(c2cc(C(C)(C)OCCN3CCOCC3)ccc2NC(=O)c2nc(C#N)c[nH]2)CC1`, the remaining at 10 min was determined as 44% in data set [1], 38% in data set [3] and 93% in data set [4]. The compound also gave a pIC50 in data set [6] of 7.24.
The inhibition in vivo is the percentage by which the read-out fell short of the control. As for `CC1(C)CC=C(c2cc(C(C)(C)N3CCS(=O)(=O)CC3)ccc2NC(=O)c2nc(C#N)c[nH]2)CC1`, the remaining at 10 min in data set [1] is 98%; in data set [3] it was 112%; in data set [4] it was 84%. Moreover, the pIC50 in data set [6] was 6.60. Moreover, the inhibition in vivo at 30 mg/kg in data set [7] is 8%.
With `CN(CCS(C)(=O)=O)C(C)(C)c1ccc(NC(=O)c2nc(C#N)c[nH]2)c(C2=CCC(C)(C)CC2)c1`, the pIC50 in data set [2] was 7.68.
For the compound `CN1CCN(C(C)(C)c2ccc(NC(=O)c3ncc(C#N)[nH]3)c(C3=CCC(C)(C)CC3)c2)CC1`, the remaining at 10 min turned out to be 16% in data set [1], 103% in data set [3] and 110% in data set [4]. In data set [8], at 40 mg/kg the inhibition in vivo was 0%.
The compound `CC1(C)CC=C(c2cc(C(C)(C)N3CCOCC3)ccc2NC(=O)c2nc(C#N)c[nH]2)CC1` gave a pIC50 in data set [2] of 7.77.
In turn, `CC1(C)CC=C(c2cc(C(N)=O)ccc2NC(=O)c2nc(C#N)c[nH]2)CC1` gave a pIC50 in data set [2] of 7.49.
As to `COCCNC(C)(C)c1ccc(NC(=O)c2nc(C#N)c[nH]2)c(C2=CCC(C)(C)CC2)c1`, the remaining at 10 min is 78% in data set [1], 79% in data set [3] and 50% in data set [4]. In data set [6], this compound had a pIC50 of 7.38.
As to `N#Cc1cnc(C(=O)Nc2ccc(CCO)cc2C2=CCCCC2)[nH]1`, the remaining at 10 min in data set [1] was determined as 3%; in data set [3], 7%; in data set [4] it was 3%. Also, the pIC50 in data set [2] was 7.40.
On to `CC1(C)CC=C(c2cc(CCO)ccc2NC(=O)c2ncc(C#N)[nH]2)CC1`, for which the pIC50 in data set [2] is 7.74. Besides, the remaining at 10 min in data set [3] worked out at 74%; in data set [4], 41%.
Take `CC1(C)CC=C(c2cc(C(C)(C)NCCN3CCOCC3)ccc2NC(=O)c2nc(C#N)c[nH]2)CC1`: the remaining at 10 min in data set [1] is 90%; in data set [3], 82%; in data set [4], 62%. In addition, the pIC50 in data set [2] was 8.24; in data set [6], 7.04. The same compound registered an inhibition in vivo at 30 mg/kg in data set [7] of 14%.
For `CC1(C)CC=C(c2cc(CN3CCN(CCO)CC3)ccc2NC(=O)c2nc(C#N)c[nH]2)CC1`, the remaining at 10 min in data set [1] was found to be 2%; in data set [3] it was 101%; in data set [4], 79%.
On to `CC1(C)CC=C(c2cc(C(C)(C)OCCN3CCCC3)ccc2NC(=O)c2nc(C#N)c[nH]2)CC1`, for which the pIC50 in data set [6] was 7.60.
In the case of `N#Cc1c[nH]c(C(=O)Nc2ccc(CCS(N)(=O)=O)cc2C2=CCCCC2)n1`, the negative logarithm of the IC50 (pIC50) in data set [2] is 7.27.
As for `N#Cc1cnc(C(=O)Nc2ccc(Cc3nnn[nH]3)cc2C2=CCCCC2)[nH]1`, in data set [2], the pIC50 is under 6.52.
`CC1(C)CC=C(c2cc(CCS(=O)(=O)NN)ccc2NC(=O)c2nc(C#N)c[nH]2)CC1` had a pIC50 in data set [2] of 7.68.
`CC1(C)CC=C(c2cc(S(C)(=O)=O)ccc2NC(=O)c2nc(C#N)c[nH]2)CC1`: the pIC50 in data set [2] was 7.23.
Same read-out and setting: with `CC1(C)CC=C(c2cc(C(=O)O)ccc2NC(=O)c2nc(C#N)c[nH]2)CC1` the figure was under 6.52.
`CC(C)(O)Cc1ccc(NC(=O)c2nc(C#N)c[nH]2)c(C2=CCCCC2)c1`: the remaining at 10 min in data set [1] stood at 47%; in data set [3], 66%; in data set [4], 61%. The compound further showed a pIC50 in data set [2] of 7.49.
Turning to `N#Cc1cnc(C(=O)Nc2ccc(CCN3CCOCC3)cc2C2=CCCCC2)[nH]1`, the pIC50 in data set [2] is 8.74. In addition, the remaining at 10 min stood at 46% in data set [3] and 2% in data set [4].
Consider `CC(O)c1ccc(NC(=O)c2ncc(C#N)[nH]2)c(C2=CCC(C)(C)CC2)c1` (stereo unspecified), for which the pIC50 in data set [2] is under 6.82.
For the compound `CCN1CCN(C(C)(C)c2ccc(NC(=O)c3nc(C#N)c[nH]3)c(C3=CCC(C)(C)CC3)c2)CC1`, the remaining at 10 min in data set [1] amounted to 32%; in data set [3] it was 108%; in data set [4] it was 84%. The pIC50 in data set [6] was 7.30.
As for `CN(C)C(=O)c1ccc(NC(=O)c2nc(C#N)c[nH]2)c(C2=CCC(C)(C)CC2)c1`, the negative logarithm of the IC50 (pIC50) in data set [2] was 6.89.
Turning to `CC1(C)CC=C(c2cc(CC(=O)NCCCO)ccc2NC(=O)c2ncc(C#N)[nH]2)CC1`, the pIC50 in data set [2] was under 7.00.
For the compound `COCCN(C)C(C)(C)c1ccc(NC(=O)c2nc(C#N)c[nH]2)c(C2=CCC(C)(C)CC2)c1`, the results for the remaining at 10 min in data set [1] and in data set [3] were 13% and 11%, respectively.
Regarding `N#Cc1cnc(C(=O)Nc2ccc(S(N)(=O)=O)cc2C2=CCCCC2)[nH]1`, the pIC50 in data set [2] was under 6.82.
For `CN(C)CC(=O)N1CCC(c2ccc(NC(=O)c3nc(C#N)c[nH]3)c(C3=CCCCC3)c2)CC1`, in data set [1], the remaining at 10 min was 77%. The Ratio IC50 in data set [5] is 15.
On to `CC1(C)CC=C(c2cc(C(C)(C)CO)ccc2NC(=O)c2nc(C#N)c[nH]2)CC1`, for which the pIC50 in data set [2] is 7.48.
With `CC1(C)CC=C(c2cc(CCS(N)(=O)=O)ccc2NC(=O)c2nc(C#N)c[nH]2)CC1`, the results for the remaining at 10 min in data set [1] and in data set [3] were 5% and 109%, respectively. In data set [2], this compound gave a pIC50 of 7.07.
Regarding `CC1(C)CC=C(c2cc(Cc3nnn[nH]3)ccc2NC(=O)c2ncc(C#N)[nH]2)CC1`, the pIC50 in data set [2] is under 7.00.
As to `CN(C)CCOC(C)(C)c1ccc(NC(=O)c2ncc(C#N)[nH]2)c(C2=CCC(C)(C)CC2)c1`, the remaining at 10 min stood at 39% in data set [1] and 104% in data set [3].
In the case of `CC1(C)CC=C(c2cc(S(N)(=O)=O)ccc2NC(=O)c2nc(C#N)c[nH]2)CC1`, the pIC50 in data set [2] was under 6.82.
For the compound `CC1(C)CC=C(c2cc(C(C)(C)NCCS(C)(=O)=O)ccc2NC(=O)c2nc(C#N)c[nH]2)CC1`, the remaining at 10 min in data set [1] was determined as 28%; in data set [3], 93%; in data set [4], 62%.

These data come from ChEMBL document CHEMBL3085648, “Enhancement of kinase selectivity in a potent class of arylamide FMS inhibitors” (Bioorg Med Chem Lett, 2013).
